Data as given in ChEMBL document CHEMBL1146555, “Bioactive novel polyphenols from the fruit of Manilkara zapota (Sapodilla)” (J Nat Prod, 2003).

Assays:
HCT-116 = experiment: Cytotoxicity against human HCT116 cells after 72 hrs by MTT assay; format: functional, cell-based; details: HCT-116, 72 h
In short: (§1)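 Human colon cancer cells kept in DMEM with 10% FBS, 5% CO2, 37 °C, no antibiotics. About 3.0 × 10^4 cells per well, grown to 40% confluence, then exposed to compounds in DMSO for 72 h. MTT (5 mg/mL stock) added 4 h, formazan solubilized, absorbance at 570 nm. Octuplicate wells, mean and SD; IC50 by linear regression.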

SW480 = experiment: Cytotoxicity against human SW480 cells after 72 hrs by MTT assay; format: functional, cell-based; details: SW480, 72 h; in short: as §1
[1] = system: Radical scavenging activity; experiment: Antioxidant activity assessed as DPPH radical scavenging activity after 30 mins; format: functional
In short: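 Test samples in DMSO mixed with 300 µM ethanolic DPPH, incubated 37 °C for 30 min, absorbance read at 515 nm. Final test concentrations typically 1-50 µg/mL. Percent inhibition relative to DMSO-treated control; IC50 = concentration scavenging 50% of DPPH radicals.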

| IC50 [1] [µM] | SMILES | IC50 (HCT-116) [µM] | IC50 (SW480) [µM] |
| --- | --- | --- | --- |
| 23.5 | O=C(/C=C/c1ccc(O)c(O)c1)O[C@@H]1C[C@](O)(C(=O)O)C[C@@H](O)[C@H]1OC(=O)c1cc(O)c(O)c(O)c1 | 154 | 134 |
| 12.9 | COC(=O)[C@]1(O)C[C@@H](O)[C@@H](OC(=O)c2cc(O)c(O)c(O)c2)[C@H](OC(=O)/C=C/c2ccc(O)c(O)c2)C1 | 190 | 160 |
| 39.5 | O=C(/C=C/c1ccc(O)c(O)c1)O[C@@H]1C[C@](O)(C(=O)O)C[C@@H](O)[C@H]1O [CHLOROGENIC ACID] | 367 | 353 |
|  | O=C(O[C@@H]1Cc2c(O)cc(O)cc2O[C@@H]1c1cc(O)c(O)c(O)c1)c1cc(O)c(O)c(O)c1 [EPIGALOCATECHIN GALLATE] | 161 | 195 |
